PubChem BioAssay
Activity calls are given as the source filed them.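 Rule for the calls, unless noted: active = inhibition at or above 50% at 10 µM; inactive = inhibition below 50%.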

Assays:
[1] = inhibitors of TNFa-induced NFkB p65 translocation, primary screen, imaging, HUVEC, MLSMR starter and 10KST1 sets (AID 438;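 active = inhibition above 20% together with a positive visual image hit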;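 note: compound added about 3h40 before a 20 min TNFalpha stimulation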;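 for inhibition: signal is the nuclear over cytoplasmic p65 intensity ratio per well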); conditions: HUVEC TNFa-induced p65 nuclear translocation; cell count: measured here: nuclei count (cytotoxicity indicator), at 2.08 µM; inhibition: at 2 µM, stronger effect = higher value, 0% TNFa-plus-vehicle, 100% no-TNFa wells
[2] = inhibitors of mutant huntingtin aggregation, primary screen, imaging, exon1htt(103Q)mCFP cells, high-content imaging (AID 483;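 active = visual image review flags a hit and inhibition of aggregation exceeds 20%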;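 note: compound exposure lasted 3 days before fixation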;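 for nuclei count: percent of the per-plate median nuclei count of sample wells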); conditions: exon1htt(103Q)mCFP cell line, aggregate imaging, at 2 µM; inhibition of aggregation: stronger effect = higher value; nuclei count: measured here: cell count, toxicity
[3] = inhibitors of E-selectin induction by TNFa, primary screen, imaging, HUVEC, immunofluorescence, MLSMR starter and 10KST1 sets (AID 487;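 active = visually confirmed hit in the image check and inhibition above 20%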;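 for inhibition: signal is fraction of cell area covered by stained E-selectin grains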;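 for nuclei count: 100% = median nuclei count of all wells on the same plate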); conditions: HUVEC TNFalpha-induced E-selectin immunofluorescence imaging, at 2 µM; inhibition: stronger effect = higher value; nuclei count: measured here: cell number, toxicity
[4] = target: Voltage-gated potassium channel subunit beta-2 (Rattus norvegicus) (UniProt P62483); test: KvBeta enzyme negative modulators, primary screen, biochemical, NADPH fluorescence (AID 622;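 active = fluorescence slope higher than the sample average by over 3 SD, cut at about -0.22 in these data, passing the limit was not always enough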;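 note: slope of raw intensity against log time taken from 70 to 1610 s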); conditions: recombinant KvBeta, 4-cyanobenzaldehyde reduction, at 10 µM, stronger effect = higher value
Sequence of Voltage-gated potassium channel subunit beta-2 (Rattus norvegicus) (P62483 whole entry, looked up): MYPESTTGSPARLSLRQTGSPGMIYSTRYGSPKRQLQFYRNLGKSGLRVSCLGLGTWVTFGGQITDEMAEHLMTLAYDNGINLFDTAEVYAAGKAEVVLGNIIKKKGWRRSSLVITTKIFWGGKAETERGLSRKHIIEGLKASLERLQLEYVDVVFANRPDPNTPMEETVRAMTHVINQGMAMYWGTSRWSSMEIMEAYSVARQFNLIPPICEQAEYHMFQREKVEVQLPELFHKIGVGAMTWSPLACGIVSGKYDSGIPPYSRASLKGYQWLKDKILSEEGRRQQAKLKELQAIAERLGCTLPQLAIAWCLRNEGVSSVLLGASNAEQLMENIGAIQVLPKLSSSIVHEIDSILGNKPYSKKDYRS

[5] = target: Voltage-gated potassium channel subunit beta-2 (Rattus norvegicus) (UniProt P62483); test: KvBeta positive modulators, primary screen, biochemical, NADPH fluorescence (AID 623;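 active = NADPH fluorescence slope more negative than the mean of all samples by about 3 SD, 99.7% confidence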;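 note: fluorescence intensity change per second fitted from 20 to 320 s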); conditions: Recombinant KvBeta, NADPH fluorescence decrease slope, 10 min; at 10 µM; stronger effect = lower value
[6] = target: Muscarinic acetylcholine receptor M4 (Homo sapiens) (UniProt P08173); test: compounds altering M4/GIRK thallium flux, either direction, primary screen, M4 allosteric agonist project, cell-based, HEK293 M4/GIRK, BTC-AM (AID 625;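 active = fluorescence slope after compound addition differing from the mean of all tested samples at 99.7% confidence, mostly higher but some lower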;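 note: thallium influx through GIRK channels coupled to M4 in HEK293 cells with BTC-AM dye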); conditions: at 10 µM, actives lie on both sides
Sequence of Muscarinic acetylcholine receptor M4 (Homo sapiens) (P08173 whole entry, looked up): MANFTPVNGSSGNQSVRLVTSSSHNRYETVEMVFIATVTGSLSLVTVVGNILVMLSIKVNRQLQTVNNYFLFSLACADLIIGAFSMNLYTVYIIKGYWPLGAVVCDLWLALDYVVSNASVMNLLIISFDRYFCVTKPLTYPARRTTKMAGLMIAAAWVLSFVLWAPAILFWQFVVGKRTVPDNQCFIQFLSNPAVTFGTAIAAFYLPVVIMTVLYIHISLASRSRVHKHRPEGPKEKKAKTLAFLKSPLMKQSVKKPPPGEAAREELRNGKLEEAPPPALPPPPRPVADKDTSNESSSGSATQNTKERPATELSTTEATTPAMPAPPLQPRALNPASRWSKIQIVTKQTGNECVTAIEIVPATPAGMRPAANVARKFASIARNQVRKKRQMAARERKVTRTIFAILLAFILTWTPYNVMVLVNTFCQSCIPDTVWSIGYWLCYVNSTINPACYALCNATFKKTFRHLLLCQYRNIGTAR
In short: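 Material: HEK293 cells with M4 receptor and GIRK channels; Times: cells overnight at 37 °C, BTC-AM loading 1 h, reads 2 min total; Technique: kinetic BTC-AM fluorescence sampled at 1 Hz, 10 s pre-addition baseline; Read-out basis: slope over 15–24 s of trace normalized to starting intensity; Controls: carbachol positive, DMSO negative.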

[7] = inhibitors of Sendai virus-induced IRF3 signaling, primary screen, TLR/RLR signaling modifier project, cell-based, Sendai virus stimulus, luciferase, 10K MLSCN set (AID 602276); conditions: HEK293 RL24 IRF3 luciferase reporter, at 10 µM, stronger effect = higher value;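 note: firefly luciferase from ISG56 promoter only with Renilla not read in this screen; 0% = Sendai virus plus DMSO and 100% = medium plus DMSO without virus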
[8] = inhibitors of poly I:C-induced TLR3 signaling, primary screen, cell-based, poly I:C stimulus, luciferase, 10K MLSCN set (AID 602277;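 active = inhibition of the reporter signal at or above 50%; inactive = inhibition below 50%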); conditions: HEK293-TLR3 RL24 IRF3 luciferase reporter, at 10 µM, stronger effect = higher value

Compound	cell count [1]	inhibition [1]	inhibition of aggregation [2]	nuclei count [2] [%]	inhibition [3]	nuclei count [3] [%]	fluorescence slope [4]	NADPH fluorescence slope [5]	fluorescence slope [6]	inhibition [7]	inhibition [8]
O=C(OCc1nnc(-c2ccccc2)o1)c1ccc(S(=O)(=O)NCc2ccco2)cc1	722	-8.9% (inactive)	-17.9% (inactive)	89.7	-51.8% (inactive)	113	-0.458 (inactive)	-0.000324 (inactive)	0.00635 (inactive)	-7.1% (inactive)	2.67% (inactive)
CCn1c(=N)n(CC(=O)C23CC4CC(CC(C4)C2)C3)c2ccccc21	721	-26.7% (inactive)	-8.2% (inactive)	93.6	-45.9% (inactive)	117	-0.271 (inactive)	-1.5e-05 (inactive)	0.00365 (inactive)	1.98% (inactive)	23.3% (inactive)
COc1ccc(-c2ccc(-c3nnc(-c4ccncc4)o3)cc2)cc1	379	-7.7% (inactive)	5.3% (inactive)	103	-76.9% (inactive)	99.2	-0.501 (inactive)	-3.5e-05 (inactive)	0.00505 (inactive)	-14.4% (inactive)	-28.2% (inactive)
CCOC(=O)N1CCN(c2cc(=O)n(-c3ccc(OCC)cc3)c(=O)[nH]2)CC1	551	-10% (inactive)	9.3% (inactive)	109	-26.9% (inactive)	112	-0.431 (inactive)	0.0001 (inactive)	0.00574 (inactive)	3.3% (inactive)	10.8% (inactive)
CCc1nc2c(cnn2-c2ccc(Cl)cc2)c(=O)n1-c1ccc2c(c1)OCCO2	706	-7.7% (inactive)	-5.1% (inactive)	120	-49.7% (inactive)	122	-0.543 (inactive)	-1.7e-05 (inactive)	0.00631 (inactive)	3.09% (inactive)	-2.86% (inactive)
CSc1cccc(NC(=O)C2CCN(S(C)(=O)=O)CC2)c1	248	3.5% (inactive)	16.4% (inactive)	80.7	-296% (inactive)	120	-0.438 (inactive)	3.2e-05 (inactive)	0.00544 (inactive)	13.5% (inactive)	13.6% (inactive)
O=C(C1CC1)N1CCc2cc(S(=O)(=O)N(CCO)Cc3ccccc3)ccc21	612	7.7% (inactive)	-16% (inactive)	108	-91% (inactive)	122	-0.498 (inactive)	0.000108 (inactive)	0.00651 (inactive)	-3.85% (inactive)	-12.4% (inactive)
CCOC(=O)C1CCCN(Cc2nc(N)nc(Nc3ccccc3)n2)C1 (centres undefined)	741	-4.7% (inactive)	-2.7% (inactive)	104	-49.1% (inactive)	106	-0.57 (inactive)	-4.6e-05 (inactive)	0.0052 (inactive)	22.1% (inactive)	16.8% (inactive)
CCCn1c(=N)n(CCOc2ccc(OC)cc2)c2ccccc21	665	21.3% (inactive)	5.9% (inactive)	92.6	15.1% (inactive)	139	-0.466 (inactive)	-4.2e-05 (inactive)	0.00387 (inactive)	20.2% (inactive)	15.4% (inactive)
COc1ccc(OC)c(CNC(=O)CCN2C(=O)COc3ccccc32)c1	663	14.4% (inactive)	21.7% (inactive)	64	-29.9% (inactive)	110	-0.479 (inactive)	-6e-05 (inactive)	0.00555 (inactive)	-19.9% (inactive)	-11.1% (inactive)
Cc1nnc(SCCn2c(N3CC(C)CC(C)C3)nc3c2c(=O)n(C)c(=O)n3C)s1 (centres undefined)	207	3.4% (inactive)	10.1% (inactive)	84.9	60.7% (active)	81.2	-0.598 (inactive)	-2.7e-05 (inactive)	0.00478 (inactive)	15.7% (inactive)	21.2% (inactive)
CCCCCn1c(=O)[nH]c2cc(C(=O)NCCN3CCOCC3)ccc2c1=O	355	-1% (inactive)	18% (inactive)	104	-15.3% (inactive)	120	-0.323 (inactive)	-3.7e-05 (inactive)	0.00658 (inactive)	5.81% (inactive)	9.94% (inactive)
CCOC(=O)CC(NS(=O)(=O)c1ccc(NC(C)=O)cc1)c1ccc(OCC)cc1 (centres undefined)	376	9.9% (inactive)	-7.9% (inactive)	95.7	-101% (inactive)	126	-0.588 (inactive)	3.6e-06 (inactive)	0.00588 (inactive)	14% (inactive)	17.3% (inactive)
CS(=O)(=O)N(CC(=O)N1CCN(c2cccc(Cl)c2)CC1)C1CCCCC1	645	-6% (inactive)	11% (inactive)	87.4	8.8% (inactive)	78.2	-0.576 (inactive)	-4.3e-05 (inactive)	0.00576 (inactive)	2.97% (inactive)	0.307% (inactive)
